Measured values as given in ChEMBL document CHEMBL1275435, “A naturally occurring proline-to-alanine amino acid change in Fks1p in Candida parapsilosis, Candida orthopsilosis, and Candida metapsilosis accounts for reduced echinocandin susceptibility” (Antimicrob Agents Chemother, 2008).
Converted amounts (≈) assume the structure as drawn. *1 amine or outer side, *2 acyl side, *3 side chain or, on linkers, in order; H or OH if unused. Where a SMILES comes first, the peptide text is derived from it. Bridges are numbered along the chain shown (N, C = ends). [ ]: non-standard residue; d: D form. The star is where a group is joined. hTyr(3S-OH,4S-OH,3'-OSO3H) = N[C@H](C(=O)O)[C@H](O)[C@@H](O)c1ccc(O)c(OS(=O)(=O)O)c1; Orn(4R-OH,5R-OH) = O=C([C@H](C[C@@H](O)[C@@H](O)N[*:3])N[*:1])[*:2]; Pro(3S-OH,4S-Me) = C[C@H]1CN[C@H](C(=O)O)[C@H]1O; X1 = CCCCCOc1ccc(-c2cc(-c3ccc(C(=O)*)cc3)no2)cc1; Gln(3R-OH) = NC(=O)C[C@@H](O)[C@H](N)C(=O)O; Hyp = O=C(O)[C@@H]1C[C@@H](O)CN1

Key:
[1] = Inhibition of Candida parapsilosis H4 glucan synthase assessed as [3H]UDPG incorporation
How it was run: (§1)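 Cells were grown with vigorous shaking at 30°C to early stationary phase in YPD. Membrane GS was partially purified by product entrapment, using 10-fold more cells for low-activity strains. The polymerization assay was started by adding GS, with drug serially diluted from 0.01 to 10,000 ng/ml. Reactions ran 60 min at 25°C and were stopped on ice. IC50 came from sigmoidal variable-slope fits, as arithmetic means ± SD of three repetitions on three days.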

Candida parapsilosis [2] = test: Antifungal activity against Candida parapsilosis ATCC 22019 by CLSI method; format: functional; details: Lodderomyces parapsilosis
[3] = Inhibition of Candida albicans Sc5314 glucan synthase assessed as [3H]UDPG incorporation; how it was run: as §1
Candida parapsilosis [4] = test: Antifungal activity against Candida parapsilosis H5 by CLSI method; format: functional; details: Lodderomyces parapsilosis
[5] = Inhibition of Candida glabrata T51916 glucan synthase assessed as [3H]UDPG incorporation; set-up: species or system Nakaseomyces glabratus; how it was run: as §1
Nakaseomyces glabratus [6] = test: Antifungal activity against Candida glabrata T51916 by CLSI method; format: functional
[7] = Inhibition of Candida parapsilosis H5 glucan synthase assessed as [3H]UDPG incorporation; how it was run: as §1
Candida albicans [8] = test: Antifungal activity against Candida albicans ATCC 90028 by CLSI method; format: functional
Saccharomyces cerevisiae [9] = test: Antifungal activity against Saccharomyces cerevisiae BY4742-FKS1P649A mutant by CLSI method; format: functional
How it was run: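 Broth microdilution following CLSI M27-A2, run in YPD broth (1% yeast extract, 2% Bacto peptone, 2% dextrose). MICs are geometric means of at least three repetitions on three separate days.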

[10] = Inhibition of Candida metapsilosis 960161 glucan synthase assessed as [3H]UDPG incorporation; how it was run: as §1
[11] = Inhibition of Saccharomyces cerevisiae BY4742-FKS1P649A mutant glucan synthase assessed as [3H]UDPG incorporation; how it was run: as §1
Candida albicans [12] = test: Antifungal activity against Candida albicans Sc5314 by CLSI method; format: functional
Candida orthopsilosis [13] = test: Antifungal activity against Candida orthopsilosis H10 by CLSI method; format: functional; details: Lodderomyces orthopsilosis
[14] = Inhibition of Saccharomyces cerevisiae BY4742 glucan synthase assessed as [3H]UDPG incorporation; how it was run: as §1
[15] = Inhibition of Candida albicans ATCC 36082 glucan synthase assessed as [3H]UDPG incorporation; how it was run: as §1
Candida orthopsilosis [16] = test: Antifungal activity against Candida orthopsilosis 981224 by CLSI method; format: functional; details: Lodderomyces orthopsilosis
Candida albicans [17] = test: Antifungal activity against Candida albicans ATCC 36082 by CLSI method; format: functional
Candida metapsilosis [18] = test: Antifungal activity against Candida metapsilosis am-2006-0113 by CLSI method; format: functional; details: Lodderomyces metapsilosis
[19] = Inhibition of Candida albicans M122 glucan synthase assessed as [3H]UDPG incorporation; how it was run: as §1
[20] = Inhibition of Candida glabrata ATCC 90030 glucan synthase assessed as [3H]UDPG incorporation; set-up: species or system Nakaseomyces glabratus; how it was run: as §1
Candida metapsilosis [21] = test: Antifungal activity against Candida metapsilosis 960161 by CLSI method; format: functional; details: Lodderomyces metapsilosis
Saccharomyces cerevisiae [22] = test: Antifungal activity against FKS1 deficient Saccharomyces cerevisiae BY4742 by CLSI method; format: functional
[23] = Inhibition of Candida orthopsilosis 981224 glucan synthase assessed as [3H]UDPG incorporation; how it was run: as §1
[24] = Inhibition of Candida orthopsilosis H10 glucan synthase assessed as [3H]UDPG incorporation; how it was run: as §1
[25] = Inhibition of Candida parapsilosis ATCC 22019 glucan synthase by assessed as [3H]UDPG incorporation; how it was run: as §1
[26] = Inhibition of Candida metapsilosis am-2006-0113 glucan synthase assessed as [3H]UDPG incorporation; how it was run: as §1
Candida parapsilosis [27] = test: Antifungal activity against Candida parapsilosis H4 by CLSI method; format: functional; details: Lodderomyces parapsilosis
Saccharomyces cerevisiae [28] = test: Antifungal activity against Saccharomyces cerevisiae BY4742 by CLSI method; format: functional
Nakaseomyces glabratus [29] = test: Antifungal activity against Candida glabrata ATCC 90030 by CLSI method; format: functional
Candida albicans [30] = test: Antifungal activity against Candida albicans M122 by CLSI method; format: functional
[31] = Inhibition of Candida albicans ATCC 90028 glucan synthase assessed as [3H]UDPG incorporation; how it was run: as §1

Structure (SMILES): CCCCCOc1ccc(-c2cc(-c3ccc(C(=O)N[C@H]4C[C@@H](O)[C@@H](O)NC(=O)[C@@H]5[C@@H](O)[C@@H](C)CN5C(=O)[C@H]([C@H](O)CC(N)=O)NC(=O)[C@H]([C@H](O)[C@@H](O)c5ccc(O)c(OS(=O)(=O)O)c5)NC(=O)[C@@H]5C[C@@H](O)CN5C(=O)[C@H]([C@@H](C)O)NC4=O)cc3)no2)cc1 [MICAFUNGIN] (X1-[Orn(4R-OH,5R-OH)]T[Hyp][hTyr(3S-OH,4S-OH,3'-OSO3H)][Gln(3R-OH)][Pro(3S-OH,4S-Me)]; lactam 1-C)
- IC50 [1]: 0.34083 µg/mL (≈ 0.268 µM)
- Ki [1]: 0.486 µg/mL (≈ 0.383 µM)
- MIC (Candida parapsilosis [2]): 1.6 µg/mL (≈ 1.26 µM)
- IC50 [3]: 0.05825 µg/mL (≈ 0.0459 µM)
- Ki [3]: 0.0275 µg/mL (≈ 0.0216 µM)
- MIC (Candida parapsilosis [4]): 1.26 µg/mL (≈ 0.992 µM)
- IC50 [5]: 0.11235 µg/mL (≈ 0.0884 µM)
- Ki [5]: 0.51 µg/mL (≈ 0.401 µM)
- MIC (Nakaseomyces glabratus [6]): 0.4 µg/mL (≈ 0.315 µM)
- IC50 [7]: 0.49363 µg/mL (≈ 0.389 µM)
- Ki [7]: 0.261 µg/mL (≈ 0.205 µM)
- MIC (Candida albicans [8]): 0.03 µg/mL (≈ 0.0236 µM)
- MIC (Saccharomyces cerevisiae [9]): 0.5 µg/mL (≈ 0.394 µM)
- IC50 [10]: 0.11373 µg/mL (≈ 0.0895 µM)
- Ki [10]: 0.3825 µg/mL (≈ 0.301 µM)
- IC50 [11]: 5.199 µg/mL (≈ 4.09 µM)
- Ki [11]: 5.7065 µg/mL (≈ 4.49 µM)
- MIC (Candida albicans [12]): 0.05 µg/mL (≈ 0.0394 µM)
- MIC (Candida orthopsilosis [13]): 0.63 µg/mL (≈ 0.496 µM)
- IC50 [14]: 0.15945 µg/mL (≈ 0.126 µM)
- Ki [14]: 0.17901 µg/mL (≈ 0.141 µM)
- IC50 [15]: 0.01888 µg/mL (≈ 0.0149 µM)
- Ki [15]: 0.0155 µg/mL (≈ 0.0122 µM)
- MIC (Candida orthopsilosis [16]): 1.26 µg/mL (≈ 0.992 µM)
- MIC (Candida albicans [17]): 0.02 µg/mL (≈ 0.0157 µM)
- MIC (Candida metapsilosis [18]): 1.59 µg/mL (≈ 1.25 µM)
- IC50 [19]: 0.9431 µg/mL (≈ 0.742 µM)
- Ki [19]: 2.59 µg/mL (≈ 2.04 µM)
- IC50 [20]: 0.00068 µg/mL (≈ 0.000535 µM)
- MIC (Candida metapsilosis [21]): 1.59 µg/mL (≈ 1.25 µM)
- MIC (Saccharomyces cerevisiae [22]): 0.015 µg/mL (≈ 0.0118 µM)
- IC50 [23]: 0.07752 µg/mL (≈ 0.061 µM)
- Ki [23]: 0.248 µg/mL (≈ 0.195 µM)
- IC50 [24]: 0.1527 µg/mL (≈ 0.12 µM)
- Ki [24]: 0.1775 µg/mL (≈ 0.14 µM)
- IC50 [25]: 0.24527 µg/mL (≈ 0.193 µM)
- Ki [25]: 0.476 µg/mL (≈ 0.375 µM)
- IC50 [26]: 0.07032 µg/mL (≈ 0.0554 µM)
- Ki [26]: 0.266 µg/mL (≈ 0.209 µM)
- MIC (Candida parapsilosis [27]): 1.12 µg/mL (≈ 0.882 µM)
- MIC (Saccharomyces cerevisiae [28]): 0.03 µg/mL (≈ 0.0236 µM)
- MIC (Nakaseomyces glabratus [29]): 0.06 µg/mL (≈ 0.0472 µM)
- MIC (Candida albicans [30]): 0.25 µg/mL (≈ 0.197 µM)
- IC50 [31]: 0.0102 µg/mL (≈ 0.00803 µM)
- Ki [31]: 0.0235 µg/mL (≈ 0.0185 µM)

Structure (SMILES): CC[C@H](C)C[C@H](C)CCCCCCCCC(=O)N[C@H]1C[C@@H](O)[C@@H](NCCN)NC(=O)[C@@H]2[C@@H](O)CCN2C(=O)[C@H]([C@H](O)CCN)NC(=O)[C@H]([C@H](O)[C@@H](O)c2ccc(O)cc2)NC(=O)[C@@H]2C[C@@H](O)CN2C(=O)[C@H]([C@@H](C)O)NC1=O [CASPOFUNGIN]
- IC50 [1]: 0.07919 µg/mL (≈ 0.0724 µM)
- Ki [1]: 0.00393 µg/mL (≈ 0.00359 µM)
- MIC (Candida parapsilosis [2]): 1.4 µg/mL (≈ 1.28 µM)
- Ki [3]: 0.00297 µg/mL (≈ 0.00272 µM)
- MIC (Candida parapsilosis [4]): 2.24 µg/mL (≈ 2.05 µM)
- IC50 [5]: 0.1575 µg/mL (≈ 0.144 µM)
- Ki [5]: 0.1945 µg/mL (≈ 0.178 µM)
- MIC (Nakaseomyces glabratus [6]): 2 µg/mL (≈ 1.83 µM)
- IC50 [7]: 0.01253 µg/mL (≈ 0.0115 µM)
- Ki [7]: 0.00601 µg/mL (≈ 0.0055 µM)
- MIC (Candida albicans [8]): 0.2 µg/mL (≈ 0.183 µM)
- MIC (Saccharomyces cerevisiae [9]): 0.5 µg/mL (≈ 0.457 µM)
- IC50 [10]: 0.02515 µg/mL (≈ 0.023 µM)
- Ki [10]: 0.08045 µg/mL (≈ 0.0736 µM)
- IC50 [11]: 1.32867 µg/mL (≈ 1.22 µM)
- Ki [11]: 1.215 µg/mL (≈ 1.11 µM)
- MIC (Candida albicans [12]): 0.4 µg/mL (≈ 0.366 µM)
- MIC (Candida orthopsilosis [13]): 1 µg/mL (≈ 0.915 µM)
- IC50 [14]: 0.06554 µg/mL (≈ 0.0599 µM)
- Ki [14]: 0.18394 µg/mL (≈ 0.168 µM)
- IC50 [15]: 0.0006 µg/mL (≈ 0.000549 µM)
- Ki [15]: 0.00046 µg/mL (≈ 0.000421 µM)
- MIC (Candida orthopsilosis [16]): 0.79 µg/mL (≈ 0.723 µM)
- MIC (Candida albicans [17]): 0.2 µg/mL (≈ 0.183 µM)
- MIC (Candida metapsilosis [18]): 0.79 µg/mL (≈ 0.723 µM)
- IC50 [19]: 0.07948 µg/mL (≈ 0.0727 µM)
- Ki [19]: 0.292 µg/mL (≈ 0.267 µM)
- IC50 [20]: 0.00312 µg/mL (≈ 0.00285 µM)
- MIC (Candida metapsilosis [21]): 1 µg/mL (≈ 0.915 µM)
- MIC (Saccharomyces cerevisiae [22]): 0.02 µg/mL (≈ 0.0183 µM)
- IC50 [23]: 0.07526 µg/mL (≈ 0.0688 µM)
- Ki [23]: 0.0074 µg/mL (≈ 0.00677 µM)
- IC50 [24]: 0.05816 µg/mL (≈ 0.0532 µM)
- Ki [24]: 0.00429 µg/mL (≈ 0.00392 µM)
- IC50 [25]: 0.02121 µg/mL (≈ 0.0194 µM)
- Ki [25]: 0.04799 µg/mL (≈ 0.0439 µM)
- IC50 [26]: 0.04028 µg/mL (≈ 0.0368 µM)
- Ki [26]: 0.0769 µg/mL (≈ 0.0703 µM)
- MIC (Candida parapsilosis [27]): 2.24 µg/mL (≈ 2.05 µM)
- MIC (Saccharomyces cerevisiae [28]): 0.03 µg/mL (≈ 0.0274 µM)
- MIC (Nakaseomyces glabratus [29]): 0.1 µg/mL (≈ 0.0915 µM)
- MIC (Candida albicans [30]): 4 µg/mL (≈ 3.66 µM)
- IC50 [31]: 0.00052 µg/mL (≈ 0.000476 µM)
- Ki [31]: 0.00095 µg/mL (≈ 0.000869 µM)
